Rows were chosen to be rich in hits. Some 0.58% of all compounds tested hit in one or more screens of this group.
TRPML3 agonist: human TRPML3 channel agonists, primary screen, cell-based, HEK293 TRPML3-YFP, Fluo-8 calcium fluorescence, 3 µM; 100% = the carbachol control signal; Mucolipin-3 (Homo sapiens), Q8TDD5; activation, % at 3 µM; hit rate 0.29% among 220,000;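 active means activation above its plate's cutoff, the mean activation of the plate's test wells plus 3 SD, cut at about 12% in these data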;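 further: 0% = DMSO only wells and 100% = carbachol wells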
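Material: TRPML3-YFP stable HEK293 cells | Dosing: One concentration, 3 µM nominal, 0.3% DMSO | Timing: 125 s total fluorescence read per well | Technique: Fluo-8 calcium dye fluorescence, ex 470-495, em 515-575 nm | Measure: Percent activation from peak-to-basal fluorescence ratio, scaled between DMSO and carbachol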
OXTR agonist: human OXTR agonists, primary screen, fluorescence, CHO-OTR cells, Fluo-8 calcium; hit rate 0.32% among 320,000; AID 2435, 2010; Fluo-8 calcium fluorescence; normalized: DMSO 0%, oxytocin 100%; activation, % at 3 µM; Oxytocin receptor (Homo sapiens), P30559;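 active means activation above the mean of all tested compounds plus 3 SD, cutoff set per screening run, cut at about 20% in these data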;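 further: peak over basal fluorescence ratio from a 100 s FLIPR kinetic read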
Target sequence (P30559 whole entry, looked up): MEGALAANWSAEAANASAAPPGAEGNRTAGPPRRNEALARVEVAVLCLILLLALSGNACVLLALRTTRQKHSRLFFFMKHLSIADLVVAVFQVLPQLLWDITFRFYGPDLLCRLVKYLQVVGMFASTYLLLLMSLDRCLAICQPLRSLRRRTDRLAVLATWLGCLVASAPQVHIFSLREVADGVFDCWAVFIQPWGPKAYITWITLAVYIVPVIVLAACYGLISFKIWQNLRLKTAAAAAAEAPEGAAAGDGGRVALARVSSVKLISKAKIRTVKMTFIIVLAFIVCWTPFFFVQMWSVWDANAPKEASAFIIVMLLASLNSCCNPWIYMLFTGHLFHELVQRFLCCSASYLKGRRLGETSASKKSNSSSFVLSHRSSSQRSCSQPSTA
zfTRPN1 agonist: zebrafish TRPN1 channel agonists, primary screen, cell-based, HEK293, calcium fluorescence; activation, % at 3 µM; hit rate 0.18% among 220,000; HEK293 zebrafish TRPN1-YFP, Fluo-8 calcium fluorescence; 100% = response to 87 µM carbachol;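 active means activation above its plate's cutoff, the mean activation of test wells on that plate plus 3 SD, cut at about 19% in these data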;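 further: 0% = DMSO alone and 100% = 87 µM carbachol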
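Control set: carbachol 87 µM as high control, DMSO as low control; system: HEK293 stable line with zebrafish TRPN1-YFP; read-out: % activation versus carbachol response; detection: intracellular calcium fluorescence with Fluo-8; doses: single test compound dose, 3 µM nominal, 0.3% DMSO; schedule: dye 1 h 37 °C plus 30 min RT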
OXTR potentiator: human OXTR potentiators, primary screen, fluorescence, CHO-OTR cells, Fluo-8 calcium | Oxytocin receptor (Homo sapiens), P30559 | Fluo-8 calcium fluorescence, potentiator mode; 0% = oxytocin EC15, 100% = EC100 | activation, % at 3 µM | hit rate 0.061% among 320,000;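 active means activation above that plate's cutoff, the mean activation of tested compounds plus 3 SD, cut at about 6.6% in these data, passing the limit was not always enough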;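 further: 100% uses oxytocin at 75 nM as the full agonist control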
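test system = CHO-OTR cells, human receptor | compound = single-point 3.0 µM | schedule = 6 min compound pre-incubation at room temperature, 100 s kinetic read | signal = Fluo-8 no-wash calcium dye fluorescence, excitation 470-495 nm, emission 515-575 nm | repeats = single well per compound, singlicate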
V1R ag counter: agonists of human V1a receptor, primary screen, counter-screen for OXTR agonist project, fluorescence, CHO-V1R cells; Vasopressin V1a receptor (Homo sapiens), P37288; Fluo-8 calcium fluorescence, agonist mode; 0% DMSO, 100% 3 nM vasopressin; activation, % at 3 µM; hit rate 0.25% among 320,000; AID 2797, 2010;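 active means activation above the mean activation of all tested compounds plus 3 SD, per screening run, cut at about 20% in these data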;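 further: signal is peak over basal fluorescence ratio across a 100 second FLIPR read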
OXTR agonist cf: human OXTR agonists, confirmation, fluorescence, CHO-OTR cells, triplicate. activation, % at 3 µM. shares compounds with OXTR agonist. Fluo-8 calcium fluorescence, agonist. hit rate 20% among 390;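 active means mean activation above about 20% derived from the earlier single-dose screen, limit read from the data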;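 further: peak over minimum fluorescence ratio per well during a 100 second FLIPR read; 0% = DMSO alone and 100% = oxytocin high control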
V1R ag counter 3x: V1a receptor agonists, calcium signal, counter-screen for OXTR agonist project, triplicate, fluorescence, CHO-V1R cells. shares compounds with OXTR agonist. Fluo-8 calcium fluorescence. activation, % at 3 µM. hit rate 10% among 390;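 active means mean activation over triplicate exceeds the hit threshold set in the earlier primary screen, cut at about 20% in these data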;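 further: peak over basal fluorescence ratio within a 100 second read; 0% = DMSO alone and 100% = 3 nM vasopressin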
* marks the source's active call; other numbers are inactive results; ! = not active in a repeat.

What do the screens show for `COc1ccc(S(=O)(=O)N2CCCN(CCC(=O)Nc3cccc(C(F)(F)F)c3)CC2)cc1`?
TRPML3 agonist: 2; OXTR agonist: 22*; zfTRPN1 agonist: 4; OXTR potentiator: -12; V1R ag counter: 17; OXTR agonist cf: 8; V1R ag counter 3x: 6

Results for COc1ccc(S(=O)(=O)N(n2c(C)nnc2-n2nc(C)cc2C)S(=O)(=O)c2ccc(OC)cc2)cc1 ?
TRPML3 agonist: 0; OXTR agonist: 21*; zfTRPN1 agonist: 2; OXTR potentiator: -15; V1R ag counter: 0; OXTR agonist cf: 1; V1R ag counter 3x: 1

How did CCCCC(=O)NC(=S)NNC(=O)CCc1ccccc1 do in these assays?
TRPML3 agonist: 1; OXTR agonist: 1; zfTRPN1 agonist: 4; OXTR potentiator: -1; V1R ag counter: 0

What do the screens show for `CCOC(=O)c1ccc2c(c1)N(CC)/C(=C\C=C1/SC(=S)N(CC)C1=O)N2CC`?
TRPML3 agonist: 0; zfTRPN1 agonist: 0

Results for Cc1cc(/C=C(\C#N)C(N)=O)c(C)n1-c1ccc(N2CCOCC2)c([N+](=O)[O-])c1 ?
TRPML3 agonist: 1; OXTR agonist: 23*; zfTRPN1 agonist: -1; OXTR potentiator: -6; V1R ag counter: 11; OXTR agonist cf: 12; V1R ag counter 3x: 19

What do the screens show for `CN[C@H]1CC[C@@H](c2ccc(Cl)c(Cl)c2)c2ccccc21`?
TRPML3 agonist: 3; OXTR agonist: 21*!; zfTRPN1 agonist: 2; OXTR potentiator: -19; V1R ag counter: 9; OXTR agonist cf: 3; V1R ag counter 3x: 6

Results for COc1cc(C(=O)OCC(=O)NC2CCCCCC2)ccc1OCC(C)C ?
OXTR agonist: -1; OXTR potentiator: -6; V1R ag counter: 1

What do the screens show for `CC(C)(C)OC(=O)C[C@H]1C/C=C\C[C@@H](CC(=O)N(CCO)Cc2ccccc2)C(=O)N2CCC[C@H]2COC1=O`?
OXTR agonist: -1; OXTR potentiator: -3; V1R ag counter: 1

What do the screens show for `Cc1ccc(Oc2ccc(NC(=O)Cn3ccsc3=N)cc2)cc1`?
TRPML3 agonist: 1; OXTR agonist: 23*; zfTRPN1 agonist: 1; OXTR potentiator: -29; V1R ag counter: 9; OXTR agonist cf: 12; V1R ag counter 3x: 3

Results for CC1=C(CC(=O)O)c2cc(F)ccc2/C1=C/c1ccc(S(C)=O)cc1 (configuration not stated) ?
OXTR agonist: 0; OXTR potentiator: -3; V1R ag counter: 0

How did CN(C)Cc1c(O)ccc2oc(Cc3ccccc3)cc12 do in these assays?
TRPML3 agonist: 2; OXTR agonist: 23*; zfTRPN1 agonist: 2; OXTR potentiator: -19; V1R ag counter: 14; OXTR agonist cf: 1; V1R ag counter 3x: 1

How did O=C(O)c1ccccc1C(=O)NC1Cc2ccccc2C1 do in these assays?
TRPML3 agonist: 0; OXTR agonist: 1; zfTRPN1 agonist: 1; OXTR potentiator: 1; V1R ag counter: 1

What do the screens show for `O=C(CNCc1ccc(F)cc1)Nc1cc(S(=O)(=O)N2CCOCC2)ccc1Cl`?
OXTR agonist: 5; OXTR potentiator: -7; V1R ag counter: 4

What do the screens show for `CC(=O)Nc1ccc(OCC(O)Cn2c3ccccc3c3ccccc32)c(C)c1` (configuration not stated)?
TRPML3 agonist: 2; OXTR agonist: 22*; zfTRPN1 agonist: 5; OXTR potentiator: -13; V1R ag counter: 13; OXTR agonist cf: 9; V1R ag counter 3x: 8

Results for COc1ccc(C(=O)Nc2ccc(N3CCN(C(C)=O)CC3)cc2)cc1[N+](=O)[O-] ?
TRPML3 agonist: 1; OXTR agonist: 25*; zfTRPN1 agonist: 1; OXTR potentiator: -12; V1R ag counter: -1; OXTR agonist cf: 1; V1R ag counter 3x: 0

Results for CCOC(=O)c1sc(NC(=O)Nc2ccc(Cl)cc2)cc1C ?
TRPML3 agonist: 4; OXTR agonist: 20*; zfTRPN1 agonist: 18; OXTR potentiator: -23; V1R ag counter: 14; OXTR agonist cf: 11; V1R ag counter 3x: 11

Results for CCOC(=O)c1ccc(NC(=S)N2CCSC2c2ccc(OC)cc2)cc1 (configuration not stated) ?
TRPML3 agonist: 2; OXTR agonist: 32*; zfTRPN1 agonist: 5; OXTR potentiator: -21; V1R ag counter: 18; OXTR agonist cf: 37*; V1R ag counter 3x: 31*

How did O=C(c1cccc(S(=O)(=O)N2CCc3ccccc32)c1)N1CCCC(C(F)(F)F)C1 (configuration not stated) do in these assays?
OXTR agonist: 0; OXTR potentiator: -3; V1R ag counter: 1

How did COC(C(=O)Nc1ccc(S(=O)(=O)Nc2ccc(F)cc2)cc1)c1ccccc1 (configuration not stated) do in these assays?
TRPML3 agonist: 6; OXTR agonist: 20*; zfTRPN1 agonist: 15; OXTR potentiator: -10; V1R ag counter: 16; OXTR agonist cf: 23*; V1R ag counter 3x: 14

How did O=C(NCCC(=O)N1CCC2(CC1)NCCc1[nH]cnc12)c1ccc(Br)cc1 do in these assays?
OXTR agonist: -1; OXTR potentiator: -5; V1R ag counter: 0

Results for Cc1ccc(S(=O)(=O)N(C)c2ccc3ccccc3c2)cc1 ?
TRPML3 agonist: 0; OXTR agonist: -3; zfTRPN1 agonist: -1; OXTR potentiator: -7; V1R ag counter: -1

What do the screens show for `CC(=O)c1sc2nc(-c3cccs3)cc(C(F)(F)F)c2c1N`?
TRPML3 agonist: 5; OXTR agonist: 27*; zfTRPN1 agonist: 12; OXTR potentiator: -18; V1R ag counter: 14; OXTR agonist cf: 40*; V1R ag counter 3x: 52*

Results for COc1ccc(C(CC(=O)NCc2ccccc2)C(C)C)cc1 (configuration not stated) ?
TRPML3 agonist: 0; OXTR agonist: -3; zfTRPN1 agonist: -2; OXTR potentiator: -6; V1R ag counter: -2

Results for CC1C(=O)N2CCCc3cc(NC(=O)c4ccccc4C(F)(F)F)cc1c32 (configuration not stated) ?
OXTR agonist: -1; OXTR potentiator: -4; V1R ag counter: 0

Results for CCOC(=O)NC(NCc1cccc(C(F)(F)F)c1)(C(F)(F)F)C(F)(F)F ?
TRPML3 agonist: 1; OXTR agonist: 25*; zfTRPN1 agonist: 1; OXTR potentiator: -10; V1R ag counter: 0; OXTR agonist cf: -1; V1R ag counter 3x: 0

How did CCC1(c2ccc(F)cc2)NC(=O)N(CC(=O)N2c3ccccc3CC2C)C1=O (configuration not stated) do in these assays?
OXTR agonist: 29*; OXTR potentiator: -11; V1R ag counter: 19; OXTR agonist cf: 15; V1R ag counter 3x: 11
